This passage reports inhibition and IC50 results from ChEMBL document CHEMBL5661979, “Pharmacological inhibition of BMK1 suppresses tumor growth through promyelocytic leukemia protein” (Cancer Cell, 2010).

Molecules are shown by their SMILES. Activity calls are given as the source filed them. The calls are words filed in the database; no cut-off is given here. Some results are limits rather than exact numbers.

Assay [1] addresses T1, Serine/threonine-protein kinase Chk1 (Homo sapiens) (UniProt O14757).
T1 sequence (whole entry): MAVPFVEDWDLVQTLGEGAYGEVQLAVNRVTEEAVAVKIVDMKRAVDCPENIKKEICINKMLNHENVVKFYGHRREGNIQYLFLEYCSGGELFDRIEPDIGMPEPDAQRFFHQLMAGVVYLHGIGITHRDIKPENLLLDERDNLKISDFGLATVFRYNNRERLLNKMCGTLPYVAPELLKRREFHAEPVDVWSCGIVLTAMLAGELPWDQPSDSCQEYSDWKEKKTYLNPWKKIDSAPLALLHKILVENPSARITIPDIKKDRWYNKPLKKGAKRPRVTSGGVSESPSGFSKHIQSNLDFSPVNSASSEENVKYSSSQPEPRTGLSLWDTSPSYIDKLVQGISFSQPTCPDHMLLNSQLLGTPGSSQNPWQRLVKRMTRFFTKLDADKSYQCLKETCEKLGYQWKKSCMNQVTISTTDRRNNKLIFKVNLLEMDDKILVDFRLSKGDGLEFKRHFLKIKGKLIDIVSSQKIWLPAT
The assay is described as follows: Inhibition of CHK1 in human HeLa cells lysate at 10 uM pre incubated for 15 mins followed by ATP acyl phosphate probe addition and measured after 10 mins by LC-MS/MS analysis relative to control. In kind it is subcellular. Conditions: time 25.0 min.

In assay [2] the target is Mitogen-activated protein kinase 14 (Homo sapiens, UniProt Q16539). The assay is described as follows: Inhibition of P38a in human HeLa cells lysate pre incubated for 15 mins followed by ATP acyl phosphate probe addition and measured after 10 mins by LC-MS/MS analysis. It is filed as subcellular.
Chain of Mitogen-activated protein kinase 14 (Q16539 whole entry): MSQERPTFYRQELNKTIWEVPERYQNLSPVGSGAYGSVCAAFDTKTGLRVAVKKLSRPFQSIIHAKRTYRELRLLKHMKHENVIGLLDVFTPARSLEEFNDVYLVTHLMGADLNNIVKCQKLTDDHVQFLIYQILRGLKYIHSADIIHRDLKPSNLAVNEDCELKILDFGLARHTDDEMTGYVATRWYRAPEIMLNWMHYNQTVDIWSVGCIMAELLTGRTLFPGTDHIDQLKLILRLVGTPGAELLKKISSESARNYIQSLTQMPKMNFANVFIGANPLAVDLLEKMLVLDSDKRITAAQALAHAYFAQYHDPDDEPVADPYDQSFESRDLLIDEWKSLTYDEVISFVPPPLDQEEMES
For assay [3], the target named is T2, STE20-related kinase adapter protein beta (Homo sapiens) (UniProt Q9C0K7).
T2 sequence (whole entry): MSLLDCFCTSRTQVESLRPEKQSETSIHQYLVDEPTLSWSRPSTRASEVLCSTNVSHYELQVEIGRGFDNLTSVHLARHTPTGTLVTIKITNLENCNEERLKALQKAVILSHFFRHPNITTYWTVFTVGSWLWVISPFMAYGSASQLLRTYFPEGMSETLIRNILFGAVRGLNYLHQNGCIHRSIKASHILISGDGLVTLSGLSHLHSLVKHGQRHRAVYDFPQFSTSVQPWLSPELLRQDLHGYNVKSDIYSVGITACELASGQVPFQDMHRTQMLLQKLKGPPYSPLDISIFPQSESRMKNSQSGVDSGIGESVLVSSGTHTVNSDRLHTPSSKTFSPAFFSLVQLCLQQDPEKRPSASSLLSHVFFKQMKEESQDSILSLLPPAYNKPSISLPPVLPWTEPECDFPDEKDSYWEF
Put plainly: Inhibition of ALS2CR2 in human HeLa cells lysate at 10 uM pre incubated for 15 mins followed by ADP acyl phosphate probe addition and measured after 10 mins by LC-MS/MS analysis relative to control. Conditions: time 25.0 min. It is filed as subcellular. In outline: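 HeLa cell lysates (5 mg/mL total protein) were preincubated with inhibitor at 0, 0.8, 2, 10 or 50 μM for 15 min. ATP or ADP acylphosphate probe was then added (5 μM final) for 10 min, and reactions were stopped with urea. Up to four fragment ions per kinase probe-peptide were quantified by targeted MS. % inhibition was taken relative to untreated lysate. Run in duplicate.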

The target in assay [4] is T1, Serine/threonine-protein kinase Chk1 (Homo sapiens). Put plainly: Inhibition of CHK1 K2 site in human HeLa cells lysate at 2 uM pre incubated for 15 mins followed by ATP acyl phosphate probe addition and measured after 10 mins by LC-MS/MS analysis relative to control. It is filed as subcellular. Conditions: time 25.0 min. A digest of the protocol: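 KiNativ profiling in HeLa lysate (5 mg/mL total protein). Lysate incubated 15 min with inhibitor at 50, 10, 2, 0.8 or 0 μM. ATP or ADP acylphosphate probe then added (5 μM final) and reacted 10 min. Reaction stopped with urea and analysed by targeted MS, using up to four fragment ions per kinase peptide-probe conjugate. % inhibition taken against untreated lysate. Run in duplicate.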

For assay [5], the target named is T3, Dual specificity mitogen-activated protein kinase kinase 7 (Homo sapiens) (UniProt O14733).
T3 sequence (whole entry): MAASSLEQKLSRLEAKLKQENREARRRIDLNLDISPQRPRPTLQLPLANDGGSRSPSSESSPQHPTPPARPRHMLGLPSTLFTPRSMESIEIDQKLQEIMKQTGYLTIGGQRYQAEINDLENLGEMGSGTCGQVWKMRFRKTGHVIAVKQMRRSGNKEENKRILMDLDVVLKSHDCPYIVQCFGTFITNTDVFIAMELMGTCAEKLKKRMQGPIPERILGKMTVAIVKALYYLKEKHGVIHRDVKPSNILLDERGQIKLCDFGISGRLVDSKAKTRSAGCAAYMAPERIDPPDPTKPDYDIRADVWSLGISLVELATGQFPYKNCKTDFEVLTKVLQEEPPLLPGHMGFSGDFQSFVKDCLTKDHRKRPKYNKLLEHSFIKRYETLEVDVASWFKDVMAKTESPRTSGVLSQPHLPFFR
Put plainly: Inhibition of MAP2K7 in human HeLa cells lysate at 50 uM pre incubated for 15 mins followed by ADP acyl phosphate probe addition and measured after 10 mins by LC-MS/MS analysis relative to control. It is filed as subcellular. As to conditions: time 25.0 min.

Assay [6] addresses Mitogen-activated protein kinase kinase kinase 7 (Homo sapiens, UniProt O43318). Put plainly: Inhibition of TAK1 in human HeLa cells lysate pre incubated for 15 mins followed by ATP acyl phosphate probe addition and measured after 10 mins by LC-MS/MS analysis. It is filed as subcellular.
For assay [7], the target named is Microtubule-associated serine/threonine-protein kinase 3 (Homo sapiens, UniProt O60307). Put plainly: Inhibition of MAST3 in human HeLa cells lysate pre incubated for 15 mins followed by ATP acyl phosphate probe addition and measured after 10 mins by LC-MS/MS analysis. In kind it is subcellular.
Chain of Microtubule-associated serine/threonine-protein kinase 3 (O60307 whole entry): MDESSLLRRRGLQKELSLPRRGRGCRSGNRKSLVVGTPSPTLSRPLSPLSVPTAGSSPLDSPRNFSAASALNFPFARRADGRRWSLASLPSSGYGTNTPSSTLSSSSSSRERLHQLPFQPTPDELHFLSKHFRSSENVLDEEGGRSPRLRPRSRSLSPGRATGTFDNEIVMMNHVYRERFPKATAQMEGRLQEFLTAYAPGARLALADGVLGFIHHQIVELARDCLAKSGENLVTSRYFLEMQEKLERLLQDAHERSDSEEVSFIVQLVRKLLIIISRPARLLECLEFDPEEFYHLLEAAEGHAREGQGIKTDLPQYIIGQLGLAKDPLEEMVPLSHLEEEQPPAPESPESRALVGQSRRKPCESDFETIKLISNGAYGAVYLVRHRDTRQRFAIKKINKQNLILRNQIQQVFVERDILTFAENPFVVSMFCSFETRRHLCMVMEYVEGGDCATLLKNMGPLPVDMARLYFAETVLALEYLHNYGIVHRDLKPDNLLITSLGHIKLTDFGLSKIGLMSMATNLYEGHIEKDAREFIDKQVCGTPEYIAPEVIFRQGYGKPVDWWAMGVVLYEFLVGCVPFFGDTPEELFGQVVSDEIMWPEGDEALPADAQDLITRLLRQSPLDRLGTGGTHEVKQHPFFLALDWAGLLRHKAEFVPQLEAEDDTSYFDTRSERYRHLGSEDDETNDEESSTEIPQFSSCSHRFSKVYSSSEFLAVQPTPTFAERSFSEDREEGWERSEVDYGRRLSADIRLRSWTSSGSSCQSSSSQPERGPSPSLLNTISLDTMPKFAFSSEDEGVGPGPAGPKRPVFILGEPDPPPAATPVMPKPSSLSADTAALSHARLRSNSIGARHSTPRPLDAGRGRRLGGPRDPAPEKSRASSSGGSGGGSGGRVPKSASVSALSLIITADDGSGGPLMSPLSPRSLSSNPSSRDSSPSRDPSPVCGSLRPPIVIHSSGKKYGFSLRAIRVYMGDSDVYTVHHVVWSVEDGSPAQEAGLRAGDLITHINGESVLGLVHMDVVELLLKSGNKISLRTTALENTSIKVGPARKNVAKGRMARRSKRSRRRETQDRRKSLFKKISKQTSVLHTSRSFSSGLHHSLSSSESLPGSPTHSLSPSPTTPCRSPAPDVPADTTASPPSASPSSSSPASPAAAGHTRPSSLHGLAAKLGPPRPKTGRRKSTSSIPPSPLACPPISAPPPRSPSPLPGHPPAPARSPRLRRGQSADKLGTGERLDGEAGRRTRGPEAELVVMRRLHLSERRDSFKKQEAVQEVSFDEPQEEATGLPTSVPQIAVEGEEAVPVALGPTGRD
In assay [8] the target is Mitogen-activated protein kinase kinase kinase kinase 2 (Homo sapiens, UniProt Q12851). The assay is described as follows: Inhibition of GCK in human HeLa cells lysate pre incubated for 15 mins followed by ADP acyl phosphate probe addition and measured after 10 mins by LC-MS/MS analysis. In kind it is subcellular.
Chain of Mitogen-activated protein kinase kinase kinase kinase 2 (Q12851 whole entry): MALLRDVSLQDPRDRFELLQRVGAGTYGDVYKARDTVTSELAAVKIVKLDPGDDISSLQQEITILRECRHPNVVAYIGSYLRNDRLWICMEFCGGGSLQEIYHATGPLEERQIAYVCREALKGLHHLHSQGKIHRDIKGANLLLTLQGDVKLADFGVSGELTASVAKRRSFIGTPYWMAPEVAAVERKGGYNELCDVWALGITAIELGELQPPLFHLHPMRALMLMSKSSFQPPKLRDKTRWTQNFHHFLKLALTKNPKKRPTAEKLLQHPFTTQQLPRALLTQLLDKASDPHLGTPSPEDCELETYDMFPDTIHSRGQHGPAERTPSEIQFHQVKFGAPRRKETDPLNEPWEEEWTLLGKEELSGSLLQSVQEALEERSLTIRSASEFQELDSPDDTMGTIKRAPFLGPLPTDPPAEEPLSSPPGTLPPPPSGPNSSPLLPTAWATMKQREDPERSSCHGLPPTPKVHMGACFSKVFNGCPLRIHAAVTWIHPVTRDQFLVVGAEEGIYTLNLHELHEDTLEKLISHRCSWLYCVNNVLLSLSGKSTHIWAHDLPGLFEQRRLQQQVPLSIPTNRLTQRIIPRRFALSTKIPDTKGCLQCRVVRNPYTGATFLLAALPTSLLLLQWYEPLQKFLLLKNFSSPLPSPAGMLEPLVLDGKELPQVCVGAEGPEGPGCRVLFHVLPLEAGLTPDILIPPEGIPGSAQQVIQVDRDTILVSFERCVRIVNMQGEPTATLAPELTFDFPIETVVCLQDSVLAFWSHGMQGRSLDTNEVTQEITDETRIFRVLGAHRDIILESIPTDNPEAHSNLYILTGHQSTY
Assay [9] deals with Serine/threonine-protein kinase Aurora (Homo sapiens, UniProt Q96GD4+Q9UQB9+O14965). The assay is described as follows: Inhibition of AurA/AurB/AurC in human HeLa cells lysate at 50 uM pre incubated for 15 mins followed by ATP acyl phosphate probe addition and measured after 10 mins by LC-MS/MS analysis relative to control. It is filed as subcellular. As to conditions: time 25.0 min. A digest of the protocol:
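KiNativ-type profiling in HeLa lysate (5 mg/mL total protein). Lysate preincubated 15 min with inhibitor at 50, 10, 2, 0.8 or 0 μM, then ATP or ADP acylphosphate probe added (5 μM final) for 10 min. Reaction stopped with urea and analysed by targeted MS, using up to four fragment ions per kinase peptide-probe conjugate. % inhibition calculated against untreated lysate. Duplicate reactions.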

Assay [10] is described as follows: Inhibition of PCTAIRE2/ICK in human HeLa cells lysate at 50 uM pre incubated for 15 mins followed by ADP acyl phosphate probe addition and measured after 10 mins by LC-MS/MS analysis relative to control. As to conditions: 25 min, condition cancer.
Assay [11] concerns the target Mitogen-activated protein kinase; ERK1/ERK2 (Homo sapiens) (UniProt P27361+P28482). The assay is described as follows: Inhibition of ERK1/2 in human HeLa cells assessed as reduction in EGF-induced ERK1/2 phosphorylation level at T202/Y204 residue at 1 to 5 uM pre incubated for 1 hr followed by EGF stimulation and measured after 17 mins by Western blot analysis. In kind it is cell-based. Conditions: dose 1-5 µM, time 77.0 min. (In general: In western blotting, separated proteins are transferred to a membrane and probed.)

Chain of Mitogen-activated protein kinase kinase kinase 7 (O43318 whole entry): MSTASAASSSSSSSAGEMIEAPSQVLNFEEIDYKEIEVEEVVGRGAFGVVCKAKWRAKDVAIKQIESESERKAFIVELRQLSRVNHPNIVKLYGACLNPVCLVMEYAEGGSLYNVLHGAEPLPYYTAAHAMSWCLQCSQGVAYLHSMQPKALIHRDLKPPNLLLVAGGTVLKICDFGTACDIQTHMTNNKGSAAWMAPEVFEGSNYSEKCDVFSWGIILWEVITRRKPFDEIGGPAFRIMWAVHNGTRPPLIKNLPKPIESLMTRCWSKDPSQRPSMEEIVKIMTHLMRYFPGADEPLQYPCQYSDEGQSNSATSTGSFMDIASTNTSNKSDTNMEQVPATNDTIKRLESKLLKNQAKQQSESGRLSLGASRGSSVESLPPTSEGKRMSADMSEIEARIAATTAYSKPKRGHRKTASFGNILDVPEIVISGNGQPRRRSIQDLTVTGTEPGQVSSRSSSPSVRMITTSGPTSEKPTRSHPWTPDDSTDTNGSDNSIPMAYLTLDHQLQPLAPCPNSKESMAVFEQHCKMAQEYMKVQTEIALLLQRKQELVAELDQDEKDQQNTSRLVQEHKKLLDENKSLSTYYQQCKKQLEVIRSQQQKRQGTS
Chain of Mitogen-activated protein kinase; ERK1/ERK2 (Homo sapiens) (P27361 whole entry, looked up): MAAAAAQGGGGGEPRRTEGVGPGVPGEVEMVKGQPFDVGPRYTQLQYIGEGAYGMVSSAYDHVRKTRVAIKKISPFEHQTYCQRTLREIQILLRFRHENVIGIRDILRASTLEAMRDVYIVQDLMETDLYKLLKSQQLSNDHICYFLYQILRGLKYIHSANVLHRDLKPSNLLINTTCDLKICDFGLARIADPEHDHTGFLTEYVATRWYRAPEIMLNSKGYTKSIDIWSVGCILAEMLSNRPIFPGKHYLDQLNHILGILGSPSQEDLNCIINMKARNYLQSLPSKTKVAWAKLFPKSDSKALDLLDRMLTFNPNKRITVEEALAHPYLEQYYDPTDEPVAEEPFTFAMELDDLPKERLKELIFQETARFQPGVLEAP
Chain of Mitogen-activated protein kinase; ERK1/ERK2 (Homo sapiens) (P28482 whole entry, looked up): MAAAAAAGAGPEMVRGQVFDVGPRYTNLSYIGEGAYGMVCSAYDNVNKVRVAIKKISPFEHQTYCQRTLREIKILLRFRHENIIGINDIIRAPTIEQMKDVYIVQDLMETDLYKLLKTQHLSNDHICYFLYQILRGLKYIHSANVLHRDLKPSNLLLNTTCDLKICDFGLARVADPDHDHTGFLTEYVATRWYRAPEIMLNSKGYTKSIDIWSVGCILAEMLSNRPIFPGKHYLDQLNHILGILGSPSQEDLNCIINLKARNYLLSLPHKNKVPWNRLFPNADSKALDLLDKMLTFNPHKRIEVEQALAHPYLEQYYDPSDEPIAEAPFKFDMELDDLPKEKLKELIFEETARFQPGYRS
Chain of Serine/threonine-protein kinase Aurora (O14965 whole entry, looked up, the tested form may be a part): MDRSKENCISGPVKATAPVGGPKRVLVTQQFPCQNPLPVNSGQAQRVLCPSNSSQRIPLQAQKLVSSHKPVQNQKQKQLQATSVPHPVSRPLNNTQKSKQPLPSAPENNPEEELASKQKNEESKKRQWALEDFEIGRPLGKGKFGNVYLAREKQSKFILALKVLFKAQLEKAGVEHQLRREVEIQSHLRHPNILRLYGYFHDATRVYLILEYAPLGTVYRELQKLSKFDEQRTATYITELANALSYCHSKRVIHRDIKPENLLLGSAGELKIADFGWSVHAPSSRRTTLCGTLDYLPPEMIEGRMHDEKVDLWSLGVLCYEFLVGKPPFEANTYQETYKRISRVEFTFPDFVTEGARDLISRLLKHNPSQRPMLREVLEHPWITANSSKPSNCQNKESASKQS
Chain of Serine/threonine-protein kinase Aurora (Q96GD4 whole entry, looked up, the tested form may be a part): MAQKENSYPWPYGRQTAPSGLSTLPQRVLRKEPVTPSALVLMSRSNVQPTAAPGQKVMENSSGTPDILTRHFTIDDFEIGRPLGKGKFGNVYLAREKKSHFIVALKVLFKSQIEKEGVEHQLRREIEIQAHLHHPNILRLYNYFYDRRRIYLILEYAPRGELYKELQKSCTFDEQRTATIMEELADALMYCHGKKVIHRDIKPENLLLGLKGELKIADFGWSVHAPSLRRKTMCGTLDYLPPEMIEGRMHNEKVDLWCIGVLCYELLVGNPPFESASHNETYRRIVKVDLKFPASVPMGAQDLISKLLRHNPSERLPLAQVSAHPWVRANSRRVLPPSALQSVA
Chain of Serine/threonine-protein kinase Aurora (Q9UQB9 whole entry, looked up, the tested form may be a part): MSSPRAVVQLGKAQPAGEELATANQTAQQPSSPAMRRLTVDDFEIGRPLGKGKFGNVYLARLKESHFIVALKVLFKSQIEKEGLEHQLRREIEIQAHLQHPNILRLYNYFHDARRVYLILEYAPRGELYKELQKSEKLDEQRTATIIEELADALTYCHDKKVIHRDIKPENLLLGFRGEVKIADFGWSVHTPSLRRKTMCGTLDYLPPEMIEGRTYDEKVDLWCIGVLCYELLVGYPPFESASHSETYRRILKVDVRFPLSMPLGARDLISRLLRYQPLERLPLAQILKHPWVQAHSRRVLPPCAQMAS

By inhibition is commonly meant the change of the read-out against control, counted positive when it falls. Usually IC50 stands for the concentration that gives 50% inhibition. High values mean weaker potency in that assay, low ones greater potency in that assay. Turning to `CCOc1cc(N2CCC(O)CC2)ccc1Nc1ncc2c(n1)N(C)c1ccccc1C(=O)N2C`, the inhibition in [1] is -9.9%; in assay [3], -9.5%; in [4] it was -2%; in assay [5], 4.2%; in assay [9], 10.2%. For the same compound, the IC50 in assay [2], in assay [6], in [7] and in assay [8] was more than 50 µM in each case. For the same compound, the inhibition at 50 µM in assay [10] turned out to be 4.1%. The inhibition result in [11] is “inactive”.
